Calls of active or inactive are those of the source. The calls are words filed in the database; no cut-off is given here.
Key:
HCT-116 [1] = experiment: (§1) Cell cycle arrest in human HCT116 cells assessed as accumulation at G0/G1 phase at 4.80 uM after 48 hrs; type: functional
Outline: (§2)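 Adherent plus floating cells (5 · 10^5) collected 24 or 48 h after treatment, fixed in cold 70% ethanol at −20 °C overnight, washed in PBS. RNase A (100 µg/mL) and propidium iodide (20 µg/mL) in Vindelov's solution, 30 min at RT. Flow cytometry with 488 nm excitation, emission 585 ± 21 nm; % cells per cycle phase from DNA content histograms.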

HCT-116 [2] = experiment: Cell cycle arrest in human HCT116 cells assessed as accumulation at S phase at 4.80 uM after 48 hrs; type: functional
Outline: (§3)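 Cells seeded at 8 · 10^5 per 60 mm dish, allowed to settle 24 h (37 °C, 5% CO2), then exposed to the drug for 24 or 48 h. Adherent plus floating cells (5 · 10^5) were fixed in cold 70% ethanol at −20 °C overnight, treated with RNase A (100 µg/mL) and stained with propidium iodide (20 µg/mL) in Vindelov's solution for 30 min at RT. Flow cytometry used 488 nm excitation, FL-2 at 585 ± 21 nm, and histograms were modelled for G0/G1, S and G2/M fractions.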

HeLa [3] = experiment: Induction of apoptosis in human HeLa cells at 3.50 uM after 24 hrs; type: functional
Outline: (§4)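 After 24 or 48 h of drug exposure, all cells were collected, combining trypsinised adherent cells with floating cells from the medium. Cells (1 × 10^6) were fixed in cold 70% ethanol overnight at −20 °C and stained with DAPI (10 µg/mL) for 30 min in the dark at RT. Under fluorescence microscopy, 300 cells per sample were scored, with condensed or fragmented nuclei counted as apoptotic.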

HCT-116 [4] = experiment: Antiproliferative activity against human HCT116 cells assessed as increase of floating cells in total cell population at 4.80 uM after 24 hrs; type: functional
Outline: (§5)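 Cells seeded (8 · 10^5 per 60 mm dish), allowed to settle 24 h at 37 °C, 5% CO2, then treated with a single concentration for 24 or 48 h. Adherent and floating cells counted by Coulter counter. Total cell number given as % of untreated control; floating cells as % of total cell number.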

HeLa [5] = experiment: Antiproliferative activity against human HeLa cells assessed as increase of floating cells in total cell population at 3.50 uM after 24 hrs; type: functional; outline: as §5
HCT-116 [6] = experiment: Induction of DNA fragmentation in human HCT116 cells after 48 hrs; type: functional, cell-based
Outline: (§6)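 HCT-116 cells were treated for 24 or 48 h. Adherent and floating cells (5 × 10^5) were pooled, fixed in cold 70% ethanol and held overnight at −20 °C. Samples were treated with RNase A (100 µg/mL) and stained with propidium iodide (20 µg/mL) in Vindelov's solution for 30 min at RT. Flow cytometry used 488 nm excitation with emission at 585 nm. Subdiploid (subG0/G1) particles were scored on a logarithmic scale, with debris gated out on FSC × SSC.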

HeLa [7] = experiment: Cell cycle arrest in human HeLa cells assessed as accumulation at G0/G1 phase at 3.50 uM after 48 hrs; type: functional; outline: as §3
HCT-116 [8] = experiment: Cell cycle arrest in human HCT116 cells assessed as accumulation at G2/M phase at 4.80 uM after 48 hrs; type: functional; outline: as §3
HeLa [9] = experiment: Cell cycle arrest in human HeLa cells assessed as accumulation at S phase at 3.50 uM after 24 hrs; type: functional; outline: as §3
HCT-116 [10] = experiment: Antiproliferative activity against human HCT116 cells assessed as decrease in total cell population at 4.80 uM after 24 hrs; type: functional; set-up: scale not given: the % may be the effect or the level left; outline: as §5
HeLa [11] = experiment: Antiproliferative activity against human HeLa cells assessed as decrease in total cell population at 3.50 uM after 48 hrs; type: functional; set-up: scale not given: the % may be the effect or the level left; outline: as §5
HeLa [12] = experiment: Cytotoxicity against human HeLa cells after 48 hrs by MTT assay; type: functional, cell-based
DNA [13] = experiment: Binding affinity to calf thymus DNA at 50 uM by circular dichroism spectrophotometric titration; type: nucleic-acid assay; details: Bos taurus
HCT-116 [14] = experiment: Induction of apoptosis in human HCT116 cells at 4.80 uM after 48 hrs; type: functional; outline: as §4
HCT-116 [15] = experiment: Antiproliferative activity against human HCT116 cells assessed as decrease in total cell population at 4.80 uM after 48 hrs; type: functional; set-up: scale not given: the % may be the effect or the level left; outline: as §5
HeLa [16] = experiment: Cell cycle arrest in human HeLa cells assessed as accumulation at S phase at 3.50 uM after 48 hrs; type: functional; outline: as §3
HeLa [17] = experiment: Cell cycle arrest in human HeLa cells assessed as accumulation at G2/M phase at 3.50 uM after 48 hrs; type: functional; outline: as §3
HeLa [18] = experiment: Cell cycle arrest in human HeLa cells assessed as accumulation at G0/G1 phase at 3.50 uM after 24 hrs; type: functional; outline: as §3
HCT-116 [19] = experiment: Cytotoxicity against human HCT116 cells after 72 hrs by MTT assay; type: functional, cell-based; details: Homo sapiens, HCT-116, 72 h
HeLa [20] = experiment: Cell cycle arrest in human HeLa cells assessed as accumulation at G2/M phase at 3.50 uM after 24 hrs; type: functional; outline: as §3
HeLa [21] = experiment: Antiproliferative activity against human HeLa cells assessed as decrease in total cell population at 3.50 uM after 24 hrs; type: functional; set-up: scale not given: the % may be the effect or the level left; outline: as §5
HCT-116 [22] = experiment: Cytotoxicity against human HCT116 cells after 48 hrs by MTT assay; type: functional, cell-based; details: HCT-116, 48 h
HCT-116 [23] = experiment: as §1; type: functional; outline: as §2; remark: listed apart in the source
HeLa [24] = experiment: Cytotoxicity against human HeLa cells after 72 hrs by MTT assay; type: functional, cell-based
HeLa [25] = experiment: Antiproliferative activity against human HeLa cells assessed as increase of floating cells in total cell population at 3.50 uM after 48 hrs; type: functional; outline: as §5
DNA [26] = experiment: Binding affinity to calf thymus DNA at 4 uM by fluorescence spectrophotometric titration; type: nucleic-acid assay; details: Bos taurus
Outline: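 ctDNA sonicated in TE buffer, concentration taken from A260 and given in base pairs. Compound (4 µM) in 0.01 M Tris, pH 7.4, 25 °C titrated with ctDNA (0–55 µM bp) until spectra stopped changing. Excitation 424 nm, slit widths 10 nm; binding constant derived from the change in emission.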

HCT-116 [27] = experiment: Induction of DNA fragmentation in human HCT116 cells after 24 hrs; type: functional, cell-based; outline: as §6
HeLa [28] = experiment: Induction of apoptosis in human HeLa cells at 3.50 uM after 48 hrs; type: functional; outline: as §4
HCT-116 [29] = experiment: Induction of apoptosis in human HCT116 cells at 4.80 uM after 24 hrs; type: functional; outline: as §4
HCT-116 [30] = experiment: Antiproliferative activity against human HCT116 cells assessed as increase of floating cells in total cell population at 4.80 uM after 48 hrs; type: functional; outline: as §5
[31] = in the assay text read “after 24 hrs” for “after 48 hrs”

Q: What does the source list for CCCCCCNC(=O)Nc1ccc2cc3ccc(NC(=O)NCCCCCC)cc3nc2c1.Cl?
A: Activity (HCT-116 [1]): 36%; Activity (HCT-116 [2]): 22.97%; Activity (HCT-116 [2]; [31]): 21.38%; Activity (HeLa [3]): 0.75%; Activity (HCT-116 [4]): 77.94%; Activity (HeLa [5]): 4.21%; Activity (HCT-116 [6]): Active; Activity (HeLa [7]): 66.57%; Activity (HCT-116 [8]): 41.06%; Activity (HCT-116 [8]; [31]): 45.1%; Activity (HeLa [9]): 27.08%; Activity (HCT-116 [10]): 48.1%; Activity (HeLa [11]): 91.16%; IC50 (HeLa [12]): 3.49 µM; Activity (DNA [13]): Active; Activity (HCT-116 [14]): 12.67%; Activity (HCT-116 [15]): 19.84%; Activity (HeLa [16]): 21.55%; Activity (HeLa [17]): 11.88%; Activity (HeLa [18]): 59.69%; IC50 (HCT-116 [19]): 3.09 µM; Activity (HeLa [20]): 13.24%; Activity (HeLa [21]): 87.42%; IC50 (HCT-116 [22]): 4.76 µM; Activity (HCT-116 [23]): 35.98%; IC50 (HeLa [24]): 3.7 µM; Activity (HeLa [25]): 4.41%; K (DNA [26]): 0.9 ×10⁵ /M; Activity (HCT-116 [27]): Active; Activity (HeLa [28]): 1%; Activity (HCT-116 [29]): 5.67%; Activity (HCT-116 [30]): 88.55%

— ChEMBL document CHEMBL1157145, “Cytotoxic activity of proflavine diureas: synthesis, antitumor, evaluation and DNA binding properties of 1',1''-(acridin-3,6-diyl)-3',3''-dialkyldiureas” (Bioorg Med Chem, 2008)
